Laboratory results taken from ChEMBL document CHEMBL4732170, “Discovery of Small-Molecule Antagonists of the PWWP Domain of NSD2” (J Med Chem, 2021).
Active and inactive are the calls of the source. The rule behind the calls is not given here.

Legend:
[1] = molecular target: T1, Histone-lysine N-methyltransferase NSD2 (Homo sapiens, UniProt O96028); experiment: (§1) Binding affinity to NSD2 PWWP1 domain (unknown origin) assessed as dissociation constant by surface plasmon resonance analysis
T1 sequence (O96028 whole entry): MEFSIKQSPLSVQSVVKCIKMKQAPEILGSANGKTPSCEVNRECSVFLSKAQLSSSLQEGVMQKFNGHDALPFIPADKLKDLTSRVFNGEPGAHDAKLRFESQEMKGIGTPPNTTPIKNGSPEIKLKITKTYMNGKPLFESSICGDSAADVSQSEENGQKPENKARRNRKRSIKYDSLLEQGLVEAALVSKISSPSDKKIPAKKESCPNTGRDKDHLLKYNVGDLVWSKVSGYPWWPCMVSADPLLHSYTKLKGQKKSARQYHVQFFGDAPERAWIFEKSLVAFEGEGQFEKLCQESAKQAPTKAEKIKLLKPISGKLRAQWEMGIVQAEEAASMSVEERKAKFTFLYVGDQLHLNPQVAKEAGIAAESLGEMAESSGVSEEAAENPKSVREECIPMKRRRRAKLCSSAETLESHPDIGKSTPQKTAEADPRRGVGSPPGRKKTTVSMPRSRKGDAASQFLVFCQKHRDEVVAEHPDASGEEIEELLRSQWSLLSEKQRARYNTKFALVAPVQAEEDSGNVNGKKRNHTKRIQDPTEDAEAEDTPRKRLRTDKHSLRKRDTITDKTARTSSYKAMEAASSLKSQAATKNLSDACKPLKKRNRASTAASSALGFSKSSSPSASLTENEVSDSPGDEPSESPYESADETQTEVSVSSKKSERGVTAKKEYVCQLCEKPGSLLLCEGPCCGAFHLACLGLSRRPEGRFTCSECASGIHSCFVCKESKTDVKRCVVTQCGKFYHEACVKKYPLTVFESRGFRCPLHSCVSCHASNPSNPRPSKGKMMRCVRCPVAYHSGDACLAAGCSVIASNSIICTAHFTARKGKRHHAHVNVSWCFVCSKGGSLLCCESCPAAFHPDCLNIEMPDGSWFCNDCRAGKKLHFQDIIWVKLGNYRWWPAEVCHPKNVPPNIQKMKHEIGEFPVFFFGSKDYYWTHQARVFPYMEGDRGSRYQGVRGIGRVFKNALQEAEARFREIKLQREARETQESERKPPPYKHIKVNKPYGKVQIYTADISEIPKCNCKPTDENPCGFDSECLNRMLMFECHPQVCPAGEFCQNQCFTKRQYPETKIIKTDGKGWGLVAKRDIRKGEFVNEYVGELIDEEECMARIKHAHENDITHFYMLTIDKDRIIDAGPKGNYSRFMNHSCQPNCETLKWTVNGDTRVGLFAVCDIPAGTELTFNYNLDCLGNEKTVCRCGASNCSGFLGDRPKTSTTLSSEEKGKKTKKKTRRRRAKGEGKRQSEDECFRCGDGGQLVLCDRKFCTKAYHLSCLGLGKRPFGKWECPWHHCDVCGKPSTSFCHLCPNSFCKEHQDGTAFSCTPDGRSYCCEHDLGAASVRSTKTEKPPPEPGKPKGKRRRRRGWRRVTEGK
Method in brief: (§2)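 SPR in single-cycle kinetics, HBS-EP buffer (20 mM HEPES pH 7.4, 150 mM NaCl, 3 mM EDTA, 0.05% Tween-20) with 5% DMSO. Ten concentrations from 200 μM top, twofold dilutions. Contact time 60 s, dissociation 120 s, flow 75 μL/min; Kd derived.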

[2] = molecular target: T2, Histone-lysine N-methyltransferase NSD2 (Homo sapiens) (UniProt O96028); experiment: Binding affinity to NSD2 PWWP1 domain (unknown origin) assessed as change in aggregation temperature at 500 uM by heating at 25 to 85 degC by differential static light scattering method; conditions: for deltaT: filed as antagonist
T2 sequence (whole entry): T1 sequence (O96028 whole entry)

[3] = molecular target: T2, Histone-lysine N-methyltransferase NSD2 (Homo sapiens); experiment: as §1; method in brief: as §2

Row | Compound | Kd [1] [µM] | deltaT [2] [°C] | Activity [3] | Activity [2]
1 | O=C(c1ccc(N2CNC=N2)cc1)N1CCCC1c1ccc(F)cc1 (configuration not stated) | 297 | 1.2 |  | 
2 | N#Cc1ccc(C(=O)N2CCCC2c2ccsc2)cc1 (configuration not stated) | 178 | 2.2 |  | 
3 | N#Cc1ccc(C(=O)N(Cc2ccc(F)cc2)C2CC2)cc1 | 7 |  |  | 
4 | N#Cc1ccc(C(=O)N2CCCC2c2ccccc2)cc1 (configuration not stated) | 110 | 2.4 |  | 
5 | N#Cc1ccc(C(=O)N2CCCC2c2ccc(Cl)cc2)cc1 (configuration not stated) | 175 |  |  | 
6 | N#Cc1ccc(C(=O)N(Cc2ccc(F)cc2)C2CCCCC2)cc1 |  |  | inactive | inactive
7 | N#Cc1ccc(C(=O)N(Cc2ccc(F)cc2)C2CCC2)cc1 | 114 | 1.1 |  | 
8 | N#Cc1ccc(C(=O)NCc2ccc(F)cc2)cc1 |  |  | inactive | inactive
9 | N#Cc1ccc(C(=O)N(CC2CCOC2)C2CC2)cc1 (configuration not stated) | 5.7 | 5.4 |  | 
10 | COC(=O)c1ccc(C(=O)N2CCCC2c2ccc(F)cc2)cc1 (configuration not stated) | 173 | 1.4 |  | 
11 | N#Cc1ccc(C(=O)N2CCCC2c2ccc3c(c2)OCCO3)cc1 (configuration not stated) | 138 | 2.7 |  | 
12 | N#Cc1ccc(C(=O)N2CCCC2c2ccncc2)cc1 (configuration not stated) | 160 | 2.8 |  | 
13 | O=C(c1ccccc1)N1CCCC1c1ccccc1 (configuration not stated) |  |  | inactive | inactive
14 | COc1ccc(C2CCCN2C(=O)c2ccc(C#N)cc2)cc1 (configuration not stated) | 208 | 2.4 |  | 
15 | CC(C)N(Cc1ccc(F)cc1)C(=O)c1ccc(C#N)cc1 |  |  | inactive | inactive
16 | Cc1ccc(C(=O)N2CCCC2c2ccc(Cl)cc2)cc1 (configuration not stated) |  |  | inactive | inactive
17 | CN(Cc1ccc(F)cc1)C(=O)c1ccc(C#N)cc1 | 74 | 2 |  | 
